Experimental data published in ChEMBL document CHEMBL4673335, “Store-Operated Calcium Entry as a Therapeutic Target in Acute Pancreatitis: Discovery and Development of Drug-Like SOCE Inhibitors” (J Med Chem, 2020).
Calls of active or inactive are those of the source. The calls are words filed in the database; no cut-off is given here.

Legend:
[1] = molecular target: T1, ORAI1/STIM1 (Homo sapiens) (UniProt Q96D31+Q13586); test: Inhibition of STIM1/Orai1 (unknown origin) expressed in HEK293 cells assessed as reduction in tBHQ-induced calcium response at 10 uM relative to control; type: cell-based
Outline: (§1)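 HEK cells, calcium imaging by fluorescence microscopy. Ca2+ added after 600 s and intracellular levels recorded. Traces averaged over 200 cells, then scored as AUC, peak amplitude and slope of the Ca2+ rise versus untreated control. Compound working solutions diluted from a 50 mM DMSO stock to 0.1% DMSO in physiologic buffer.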

[2] = tested on: HEK293; test: Cytotoxicity in HEK293 cells assessed as cell viability at 10 uM after 24 hrs by MTT assay; type: cell-based; details: human, hek293, 24 h
Outline: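 MTT viability assay. HEK cells seeded at 20,000 per well, treated 24 h after plating for a further 24 h. MTT at 0.25 mg/mL final for 60 min at 37 °C. Crystals dissolved in isopropyl alcohol/HCl (1 M), absorbance read at 570 nm. Compounds diluted to 0.1% DMSO in culture medium.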

[3] = molecular target: ORAI1/STIM1 (Homo sapiens, UniProt Q13586+Q96D31); test: Inhibition of STIM1/Orai1 (unknown origin) expressed in HEK293 cells assessed as reduction in tBHQ-induced calcium response; type: cell-based
[4] = molecular target: T1, ORAI1/STIM1 (Homo sapiens); test: Inhibition of STIM1/Orai1 (unknown origin) expressed in HEK293 cells assessed as reduction in tBHQ-induced calcium response by measuring decrease in calcium entry AUC at 10 uM relative to control; type: cell-based; outline: as §1
[5] = molecular target: T1, ORAI1/STIM1 (Homo sapiens); test: Inhibition of STIM1/Orai1 (unknown origin) expressed in HEK293 cells assessed as reduction in tBHQ-induced calcium response by measuring decrease in peak amplitude of calcium entry at 10 uM relative to control; type: cell-based; outline: as §1
[6] = tested on: HEK293; test: Cytotoxicity in HEK293 cells assessed as cell viability at 50 uM after 72 hrs by MTT assay; type: cell-based; details: human, hek293, 72 h
Outline: (§2)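 MTT viability in HEK cells after 72 h treatment at 50 μM, with or without 100 μM uridine. MTT at 0.25 mg/mL final for 60 min at 37 °C, solubilized in isopropyl alcohol/HCl (1 M), absorbance read at 570 nm. Mean ± SEM, Student t-test against control.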

[7] = tested on: HEK293; test: Cytotoxicity in HEK293 cells assessed as cell viability at 50 uM after 72 hrs in presence of excess uridine by MTT assay; type: cell-based; details: human, hek293, 72 h; outline: as §2
[8] = molecular target: T1, ORAI1/STIM1 (Homo sapiens); test: Activation of STIM1/Orai1 (unknown origin) expressed in HEK293 cells assessed as increase in tBHQ-induced calcium response by measuring increase in peak amplitude of calcium entry at 10 uM relative to control; type: cell-based; details: filed as opener, dose 3.0 µM, in the assay text read “at 3 uM” for “at 10 uM”; outline: as §1
[9] = molecular target: T1, ORAI1/STIM1 (Homo sapiens); test: Activation of STIM1/Orai1 (unknown origin) expressed in HEK293 cells assessed as increase in tBHQ-induced calcium response by measuring increase in AUC of calcium entry at 10 uM relative to control; type: cell-based; details: filed as opener, dose 3.0 µM, in the assay text read “at 3 uM” for “at 10 uM”; outline: as §1
[10] = molecular target: T1, ORAI1/STIM1 (Homo sapiens); test: Inhibition of STIM1/Orai1 (unknown origin) expressed in HEK293 cells assessed as reduction in tBHQ-induced calcium response by measuring decrease in slope of calcium entry at 10 uM relative to control; type: cell-based; outline: as §1
[11] = tested on: Mus musculus; test: Anti pancreatitis activity in C57BL/6 mouse model of cerulein-induced acute pancreatitis assessed as amelioration of histological scores at 10 mg/kg, ip administered 30 and 150 mins after the first cerulein injection measured 5 hrs after first cerulein injection by H and E staining based assay; type: functional, organism-based
Outline: (§3)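 Acute pancreatitis induced in mice by i.p. cerulein injections. Test agent given i.p. at 10 mg/kg, 30 and 150 min after the first cerulein injection. Pancreas collected 5 h after the first cerulein injection, H&E stained and scored histologically for inflammation and edema.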

[12] = tested on: Mus musculus; test: Anti pancreatitis activity in C57BL/6 mouse model of cerulein-induced acute pancreatitis assessed as reduction of inflammation and edema at 10 mg/kg, ip administered 30 and 150 mins after the first cerulein injection measured 5 hrs after first cerulein injection by H and E staining based assay; type: functional, organism-based; outline: as §3
[13] = Thermodynamic aqueous solubility; type: physicochemical; details: read-out: Therm_solubility
Outline: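 About 3 mg compound in 3 mL deionized water, vortexed, sonicated 5 min, then shaken overnight at 25 °C. Filtered through a 0.22 μm membrane, DMSO added, diluted about 1:10 in water. Quantified by LC–UV against DMSO standard solutions.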

[14] = Metabolic stability in mouse liver microsomes assessed as compound remaining after 1 hr; type: ADME, Microsome; details: read-out: Stabilty
Outline: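 Pooled male CD-1 mouse liver microsomes (20 mg/mL protein stock), NADPH-activated. Substrate at 5 μM. Residual parent measured after 1 h incubation.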

[15] = dose 3.0 µM, in the assay text read “at 3 uM” for “at 10 uM”

ORAI1/STIM1, sequence (Q96D31 whole entry): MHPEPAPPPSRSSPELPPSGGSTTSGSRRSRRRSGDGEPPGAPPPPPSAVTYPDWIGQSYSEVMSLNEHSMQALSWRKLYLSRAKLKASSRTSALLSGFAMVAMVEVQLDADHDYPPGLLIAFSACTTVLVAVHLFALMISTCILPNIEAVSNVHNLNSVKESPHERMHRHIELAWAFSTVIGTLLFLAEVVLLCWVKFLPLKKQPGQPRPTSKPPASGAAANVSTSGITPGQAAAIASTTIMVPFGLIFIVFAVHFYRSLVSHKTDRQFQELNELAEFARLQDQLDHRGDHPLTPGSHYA
ORAI1/STIM1, sequence (Q13586 whole entry): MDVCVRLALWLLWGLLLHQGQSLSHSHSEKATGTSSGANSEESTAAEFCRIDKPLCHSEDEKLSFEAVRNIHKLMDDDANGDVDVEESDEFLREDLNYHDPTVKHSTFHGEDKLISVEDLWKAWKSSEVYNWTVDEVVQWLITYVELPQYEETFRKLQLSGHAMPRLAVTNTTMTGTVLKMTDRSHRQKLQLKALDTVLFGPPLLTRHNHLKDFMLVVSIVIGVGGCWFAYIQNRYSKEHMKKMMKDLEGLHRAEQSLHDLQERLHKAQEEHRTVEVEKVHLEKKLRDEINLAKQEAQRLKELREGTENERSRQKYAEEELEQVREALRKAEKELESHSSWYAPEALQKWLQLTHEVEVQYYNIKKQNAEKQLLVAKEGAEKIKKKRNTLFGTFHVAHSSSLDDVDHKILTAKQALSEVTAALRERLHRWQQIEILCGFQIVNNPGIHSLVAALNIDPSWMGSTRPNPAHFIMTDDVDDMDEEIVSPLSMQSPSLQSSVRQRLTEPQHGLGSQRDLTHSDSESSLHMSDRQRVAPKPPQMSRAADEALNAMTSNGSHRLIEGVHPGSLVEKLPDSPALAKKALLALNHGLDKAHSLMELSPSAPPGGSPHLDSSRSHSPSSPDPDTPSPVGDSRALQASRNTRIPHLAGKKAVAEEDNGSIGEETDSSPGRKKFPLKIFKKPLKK
T1 sequence (Q13586 23-685 partner limits assumed): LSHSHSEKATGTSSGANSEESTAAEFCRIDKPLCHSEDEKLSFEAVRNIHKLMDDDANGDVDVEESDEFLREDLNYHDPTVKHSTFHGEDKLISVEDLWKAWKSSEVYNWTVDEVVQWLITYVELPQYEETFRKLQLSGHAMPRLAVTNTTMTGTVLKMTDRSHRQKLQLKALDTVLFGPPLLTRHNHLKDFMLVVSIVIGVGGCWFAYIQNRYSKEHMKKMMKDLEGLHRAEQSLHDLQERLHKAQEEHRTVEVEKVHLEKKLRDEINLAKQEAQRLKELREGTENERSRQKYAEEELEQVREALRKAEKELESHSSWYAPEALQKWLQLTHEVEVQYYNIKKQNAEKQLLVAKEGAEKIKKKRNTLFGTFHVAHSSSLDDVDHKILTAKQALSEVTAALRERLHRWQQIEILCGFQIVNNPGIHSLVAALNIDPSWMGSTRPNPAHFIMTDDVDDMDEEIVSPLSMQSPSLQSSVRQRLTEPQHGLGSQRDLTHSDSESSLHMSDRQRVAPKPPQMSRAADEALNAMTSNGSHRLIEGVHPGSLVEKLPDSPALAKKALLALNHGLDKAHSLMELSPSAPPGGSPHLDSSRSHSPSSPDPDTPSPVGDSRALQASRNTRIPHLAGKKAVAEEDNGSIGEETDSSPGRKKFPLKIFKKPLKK
T1 sequence (Q96D31 whole entry): as the sequence (Q96D31 whole entry) above

Structure (SMILES): COc1cc(OC)cc(-c2ccc(-c3cn(-c4cccc(C(=O)O)c4)nn3)cc2)c1
- inhibition ([1]; dose 10.0 µM): 75.4%

Structure (SMILES): COc1ccc(OC)c(-c2ccc(-c3cn(-c4cccc(C(=O)O)c4)nn3)cc2)c1
- inhibition ([1]; dose 10.0 µM): 87.8%
- Activity [2]: 71.8%
- IC50 [3]: 1790 nM
- inhibition [4]: Active
- inhibition [5]: Active

Structure (SMILES): COc1ccccc1-c1ccc(-n2cc(-c3cccc(C(=O)O)c3)nn2)cc1
- inhibition ([1]; dose 10.0 µM): 45.9%

Structure (SMILES): COc1ccc(OC)c(-c2ccc(-c3cn(-c4cccnc4)nn3)cc2)c1
- inhibition ([1]; dose 10.0 µM): 1.2%

Structure (SMILES): COc1cc(OC)cc(-c2ccc(-n3cc(-c4cccc(C(=O)O)c4)nn3)cc2)c1 [listing 1 of 2 here]
- Activity [2]: 94.3%
- IC50 [3]: 802 nM
- Activity [6]: Non-Toxic
- Activity [7]: Non-Toxic

Structure (SMILES): O=C(O)c1cccc(-c2cn(-c3ccc(-c4ccc5c(c4)OCCO5)cc3)nn2)c1
- IC50 [3]: 1200 nM
- Activity [6]: Non-Toxic
- Activity [7]: Non-Toxic

Structure (SMILES): COc1cccc(OC)c1-c1ccc(-c2cn(-c3cccc(C(=O)O)c3)nn2)cc1
- Activity [8]: Active
- Activity [9]: Active

Structure (SMILES): COc1ccc(-c2ccc(-n3cc(-c4cccc(C(=O)O)c4)nn3)cc2)c(OC)c1
- inhibition ([1]; dose 10.0 µM): 56.4%

Structure (SMILES): Cc1cccc(F)c1C(=O)Nc1cnc(-c2cc3c(cc2Cl)OC(F)(F)O3)cn1 [ZEGOCRACTIN]
- Activity [6]: Toxic
- Activity [7]: Toxic

Structure (SMILES): COc1cccc(-c2ccc(-c3cn(-c4cccc(C(=O)O)c4)nn3)cc2)c1OC
- inhibition ([1]; dose 10.0 µM): 93.3%
- IC50 [3]: 781 nM
- inhibition [4]: Active
- inhibition [5]: Active
- inhibition [10]: Active

Structure (SMILES): O=C(O)c1cccc(C(=O)Nc2ccc(-c3ccc4c(c3)OCCO4)cc2)c1
- inhibition ([1]; dose 10.0 µM): 51.8%
- Activity [2]: 50.3%
- Activity [6]: Toxic
- Activity [7]: Non-Toxic

Structure (SMILES): COc1cc(OC)cc(-c2ccc(-n3cc(-c4cccc(C(=O)O)c4)nn3)cc2)c1 [listing 2 of 2 here]
- inhibition [1, 15]: 73.8%
- inhibition [4]: Active
- inhibition [5]: Active
- inhibition [10]: Active

Structure (SMILES): COc1cccc(-c2ccc(-n3cc(-c4cccc(C(=O)O)c4)nn3)cc2)c1OC
- inhibition [1, 15]: 96.5%
- inhibition [4]: Active
- inhibition [5]: Active
- inhibition [10]: Active
- Activity [11]: Active
- Activity [12]: Active

Structure (SMILES): C/C(O)=C(\C#N)C(=O)Nc1ccc(C(F)(F)F)cc1 [TERIFLUNOMIDE]
- Activity [6]: Non-Toxic

Structure (SMILES): COc1ccc(-c2ccc(-n3cc(-c4cccc(C(=O)O)c4)nn3)cc2)cc1OC
- inhibition [1, 15]: 54.3%

Structure (SMILES): COc1cccc(OC)c1-c1ccc(-n2cc(-c3cccc(C(=O)O)c3)nn2)cc1
- inhibition ([1]; dose 10.0 µM): 25.8%

Structure (SMILES): O=C(O)c1cccc(-c2cn(-c3ccc(-c4cccc5c4OCCO5)cc3)nn2)c1
- inhibition [1, 15]: 70.9%
- Activity [2]: 90.5%
- IC50 [3]: 1620 nM
- inhibition [4]: Active
- inhibition [5]: Active
- inhibition [10]: Active

Structure (SMILES): O=C(O)c1cccc(-c2cn(-c3ccc(-c4ccccc4)cc3)nn2)c1
- inhibition ([1]; dose 10.0 µM): 51%

Structure (SMILES): COc1ccc(F)c(-c2ccc(-n3cc(-c4cccc(C(=O)O)c4)nn3)cc2)c1
- Activity [2]: 91.1%
- IC50 [3]: 361 nM
- Activity [6]: Non-Toxic
- Activity [7]: Non-Toxic

Structure (SMILES): COc1ccc(F)c(-c2ccc(-n3cc(-c4cccc(C(=O)[O-])c4)nn3)cc2)c1.[Na+]
- solubility thermodynamic [13]: 1170 µg/mL
- remaining at 1 h [14]: 93%

Structure (SMILES): COc1ccc(-c2ccc(-c3cn(-c4cccc(C(=O)O)c4)nn3)cc2)c(OC)c1
- inhibition ([1]; dose 10.0 µM): 53%

Structure (SMILES): COc1ccc(OC)c(-c2ccc(-n3cc(-c4ccnc(C(=O)O)c4)nn3)cc2)c1
- inhibition ([1]; dose 10.0 µM): 79.9%

Structure (SMILES): COc1ccc(OC)c(-c2ccc(-c3cn(-c4ccncc4F)nn3)cc2)c1
- inhibition ([1]; dose 10.0 µM): 26.2%

Structure (SMILES): COC(=O)c1cc(-n2cc(-c3ccc(-c4cc(OC)ccc4OC)cc3)nn2)ccn1
- inhibition ([1]; dose 10.0 µM): 73.5%

Structure (SMILES): COc1ccc(F)c(-c2ccc(-c3cn(-c4cccc(C(=O)O)c4)nn3)cc2)c1
- inhibition ([1]; dose 10.0 µM): 88.9%
- Activity [2]: 92.3%
- IC50 [3]: 866 nM
- inhibition [4]: Active
- inhibition [5]: Active
- inhibition [10]: Active
